Where a SMILES comes first, the peptide text is derived from it. The star is where a group is joined. X1 = CSCC[C@H](NC[C@H](CC(C)C)N*)C(N)=O; X2 = CC(=O)NC[C@H](CC(C)C)N*; For = O=C*
Columns and labels:
Assay type in all cases: functional
[1] = molecular target: Gastrin-releasing peptide receptor (Rattus norvegicus) (UniProt P52500); experiment: Tested for the inhibition of Bombesin-stimulated amylase release in the presence of 0.2 nM of bombesin in rat pranceatic acini
How it was run: (§1)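 Dispersed rat pancreatic acini prepared by collagenase digestion (300 units/20 mL), washed through 4% BSA. Incubated 30 min at 37 °C under 100% oxygen in HEPES buffer (pH 7.4) with 0.5 mM CaCl₂, 1% albumin and trypsin inhibitor, with peptide plus 0.2 nM BN. Amylase (Phadebas test) released, as percent of initial acinar content, normalized to BN alone; triplicate measurements.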

[2] = molecular target: Gastrin-releasing peptide receptor (Rattus norvegicus) (UniProt P52500); experiment: Tested for the inhibition of bombesin-stimulated amylase release in rat pranceatic acini; how it was run: as §1
[3] = molecular target: Gastrin-releasing peptide receptor (Rattus norvegicus) (UniProt P52500); experiment: Tested for the inhibition of Bombesin-stimulated amylase release at 5 uM concentration in rat pranceatic acini; how it was run: as §1
[4] = molecular target: Gastrin-releasing peptide receptor (Rattus norvegicus) (UniProt P52500); experiment: Tested for the inhibition of Bombesin-stimulated amylase release at 5 uM concentration in the presence of 0.2 nM of bombesin in rat pranceatic acini; how it was run: as §1
[5] = molecular target: Gastrin-releasing peptide receptor (Rattus norvegicus) (UniProt P52500); experiment: Tested for the inhibition of Bombesin-stimulated amylase release at 50 nM concentration in the presence of 0.2 nM of bombesin in rat pranceatic acini; how it was run: as §1
[6] = molecular target: Gastrin-releasing peptide receptor (Rattus norvegicus) (UniProt P52500); experiment: Tested for the inhibition of Bombesin-stimulated amylase release at 50 nM concentration in rat pranceatic acini; how it was run: as §1

Chain of Gastrin-releasing peptide receptor (Rattus norvegicus) (P52500 whole entry): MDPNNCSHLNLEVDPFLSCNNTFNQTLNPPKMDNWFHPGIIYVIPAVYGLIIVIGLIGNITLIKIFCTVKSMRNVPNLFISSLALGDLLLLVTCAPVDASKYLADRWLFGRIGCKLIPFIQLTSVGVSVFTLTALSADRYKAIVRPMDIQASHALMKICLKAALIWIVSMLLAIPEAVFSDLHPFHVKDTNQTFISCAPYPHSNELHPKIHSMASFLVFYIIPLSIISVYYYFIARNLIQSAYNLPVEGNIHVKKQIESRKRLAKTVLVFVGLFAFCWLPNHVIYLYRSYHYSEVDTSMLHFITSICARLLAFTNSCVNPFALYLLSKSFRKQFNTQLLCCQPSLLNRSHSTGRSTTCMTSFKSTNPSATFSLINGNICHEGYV

Compound `CSCC[C@@H](C(N)=O)N(C=O)C[C@H](CC(C)C)NC(=O)[C@H](Cc1c[nH]cn1)NC(=O)CNC(=O)[C@@H](NC(=O)[C@H](C)NC(=O)[C@H](Cc1c[nH]c2ccccc12)NC(=O)[C@H](Cc1c[nH]cn1)NC(=O)[C@@H](Cc1ccccc1)NC(=O)CN)C(C)C` has a Release [1] of 10.4%, a Release [2] of 3.7% and a Release [3] of 13.3%. For the same compound, the Release [4] was 11.6%.
`CC(=O)NC[C@H](CC(C)C)NC(=O)[C@H](Cc1c[nH]cn1)NC(=O)CNC(=O)[C@@H](NC(=O)[C@H](C)NC(=O)[C@H](Cc1c[nH]c2ccccc12)NC(=O)[C@H](CCC(N)=O)NC(=O)[C@H](N)Cc1ccccc1)C(C)C` was tested, and the Release [1] was 14.6%, the Release [2] was 3.3% and the Release [4] was 3.6%. It also gave a Release [5] of 10.3%.
For `CC(=O)NC[C@H](CC(C)C)NC(=O)[C@H](Cc1c[nH]cn1)NC(=O)CNC(=O)[C@@H](NC(=O)[C@H](C)NC(=O)[C@H](Cc1c[nH]c2ccccc12)NC(=O)[C@H](Cc1c[nH]cn1)NC(=O)[C@@H](N)CCC(N)=O)C(C)C` (H-QHWAVGH-X2), the Release [1] was 14.4%, the Release [2] was 3.6% and the Release [3] was 3.6%. For the same compound, the Release [4] was 8.2% and the Release [5] was 14.5%.
Compound `CN[C@@H](Cc1ccccc1)C(=O)N[C@@H](Cc1c[nH]cn1)C(=O)N[C@@H](Cc1c[nH]c2ccccc12)C(=O)N[C@@H](C)C(=O)N[C@H](C(=O)NCC(=O)N[C@@H](Cc1c[nH]cn1)C(=O)N[C@@H](CC(C)C)CN(C=O)[C@@H](CCSC)C(N)=O)C(C)C` has a Release [1] of 9.4%, a Release [2] of 3.5% and a Release [3] of 9%. The Release [4] was 9.9%.
Work on `CC(=O)NC[C@H](CC(C)C)NC(=O)[C@H](Cc1c[nH]cn1)NC(=O)CNC(=O)[C@@H](NC(=O)[C@H](C)NC(=O)[C@H](Cc1c[nH]c2ccccc12)NC(=O)[C@H](CCC(N)=O)NC(=O)[C@@H](Cc1ccccc1)NC(C)=O)C(C)C` yielded a Release [1] of 16.5%, a Release [2] of 3% and a Release [4] of 4.3%. It also gave a Release [5] of 14.8%.
In the case of `CC(C)C[C@@H](CN[C@@H](CC(C)C)C(N)=O)NC(=O)[C@H](Cc1c[nH]cn1)NC(=O)CNC(=O)[C@@H](NC(=O)[C@H](C)NC(=O)[C@H](Cc1c[nH]c2ccccc12)NC(=O)[C@H](CCC(N)=O)NC(=O)[C@H](CC(N)=O)NC(=O)CNC(=O)[C@H](CC(C)C)NC(=O)[C@H](CCCN=C(N)N)NC(=O)[C@H](CCC(N)=O)NC(=O)[C@@H]1CCC(=O)N1)C(C)C`, the Release [1] is reported as 17.4%, the Release [2] is reported as 2.8% and the Release [3] is reported as 2.7%. It also gave a Release [4] of 6.2%, a Release [5] of 11.6% and a Release [6] of 3%.
With `CSCC[C@H](NC[C@H](CC(C)C)NC(=O)[C@H](Cc1c[nH]cn1)NC(=O)CNC(=O)[C@@H](NC(=O)[C@H](C)NC(=O)[C@H](Cc1c[nH]c2ccccc12)NC(C)=O)C(C)C)C(N)=O` (Ac-WAVGH-X1) the Release [1] was 17.8%, the Release [2] was 4.8% and the Release [3] was 4.7%. The Release [4] was 16.1%, the Release [5] was 17.9% and the Release [6] was 4.7%.
Compound `CSCC[C@H](NC[C@H](CC(C)C)NC(=O)[C@H](Cc1c[nH]cn1)NC(=O)CNC(=O)[C@@H](NC(=O)[C@H](C)NC(=O)[C@H](Cc1c[nH]c2ccccc12)NC(=O)[C@H](CC(N)=O)NC(=O)CN)C(C)C)C(N)=O` has a Release [1] of 19.3%, a Release [2] of 5.1% and a Release [3] of 6.5%. For the same compound, the Release [4] was 24.5%, the Release [5] was 22.7% and the Release [6] was 7.6%.
For `CC(=O)NC[C@H](CC(C)C)NC(=O)[C@H](Cc1c[nH]cn1)NC(=O)CNC(=O)[C@@H](NC(=O)[C@H](C)NC(=O)[C@H](Cc1c[nH]c2ccccc12)NC(=O)[C@H](Cc1c[nH]cn1)NC(=O)[C@@H](Cc1ccccc1)NC(C)=O)C(C)C`, the Release [1] was 20.2%, the Release [2] was 2.9% and the Release [3] was 3.6%. It also gave a Release [4] of 3.7% and a Release [5] of 16.7%.
`CSCC[C@H](NC[C@H](CC(C)C)NC(=O)[C@H](Cc1c[nH]cn1)NC(=O)CNC(=O)[C@@H](NC(=O)[C@H](C)NC(=O)[C@@H](N)Cc1c[nH]c2ccccc12)C(C)C)C(N)=O` (H-WAVGH-X1) gave a Release [1] of 17.6%, a Release [2] of 4.9% and a Release [3] of 5.3%. For the same compound, the Release [4] was 18.1%, the Release [5] was 20.8% and the Release [6] was 5.4%.
For `CC(=O)NC[C@H](CC(C)C)NC(=O)[C@H](Cc1c[nH]cn1)NC(=O)CNC(=O)[C@@H](NC(=O)[C@H](C)NC(=O)[C@H](Cc1cn(C=O)c2ccccc12)NC(=O)[C@H](Cc1c[nH]cn1)NC(=O)[C@H](CCC(N)=O)NC(C)=O)C(C)C` (Ac-QHW(For)AVGH-X2), the Release [1] was 16%, the Release [2] was 3.2% and the Release [4] was 12.5%. The Release [5] was 15.8%.
Work on `CC(=O)NC[C@H](CC(C)C)NC(=O)[C@H](Cc1c[nH]cn1)NC(=O)CNC(=O)[C@@H](NC(=O)[C@H](C)NC(=O)[C@H](Cc1c[nH]c2ccccc12)NC(=O)[C@H](Cc1c[nH]cn1)NC(=O)[C@H](CCC(N)=O)NC(C)=O)C(C)C` (Ac-QHWAVGH-X2) yielded a Release [1] of 15.9%, a Release [2] of 3.1% and a Release [3] of 3.6%. For the same compound, the Release [4] was 4% and the Release [5] was 12.2%.
`CSCC[C@@H](C(N)=O)N(C=O)C[C@H](CC(C)C)NC(=O)[C@H](Cc1c[nH]cn1)NC(=O)CNC(=O)[C@@H](NC(=O)[C@H](C)NC(=O)[C@H](Cc1c[nH]c2ccccc12)NC(=O)[C@H](Cc1c[nH]cn1)NC(=O)[C@H](CC(N)=O)NC(=O)CN)C(C)C` was tested, and the Release [1] was 9.4%, the Release [2] was 3.5% and the Release [3] was 9.2%. It also gave a Release [4] of 13.1%.
Work on `CC(=O)NC[C@H](CC(C)C)NC(=O)[C@H](Cc1c[nH]cn1)NC(=O)CNC(=O)[C@@H](NC(=O)[C@H](C)NC(=O)[C@H](Cc1cn(C=O)c2ccccc12)NC(=O)[C@H](Cc1c[nH]cn1)NC(=O)[C@H](N)Cc1ccccc1)C(C)C` yielded a Release [1] of 20.3%, a Release [2] of 3.2% and a Release [3] of 3.1%. It also gave a Release [4] of 4.8% and a Release [5] of 16.2%.
For `CC(=O)NC[C@H](CC(C)C)NC(=O)[C@H](Cc1c[nH]cn1)NC(=O)CNC(=O)[C@@H](NC(=O)[C@H](C)NC(=O)[C@H](Cc1c[nH]c2ccccc12)NC(=O)[C@H](Cc1c[nH]cn1)NC(=O)[C@H](N)Cc1ccccc1)C(C)C`, the Release [1] was 15.7%, the Release [2] was 3% and the Release [3] was 3%. It also gave a Release [4] of 3.4% and a Release [5] of 9%.
With `CSCC[C@H](NC[C@H](CC(C)C)NC(=O)[C@H](Cc1c[nH]cn1)NC(=O)CNC(=O)[C@@H](NC(=O)[C@H](C)NC(=O)[C@H](Cc1c[nH]c2ccccc12)NC(=O)[C@H](N)Cc1ccccc1)C(C)C)C(N)=O` the Release [1] was 18.3%, the Release [2] was 5.3% and the Release [3] was 5.7%. For the same compound, the Release [4] was 13.1%, the Release [5] was 19.6% and the Release [6] was 5.3%.
With `CSCC[C@@H](C(N)=O)N(C=O)C[C@H](CC(C)C)NC(=O)[C@H](Cc1c[nH]cn1)NC(=O)CNC(=O)[C@@H](NC(=O)[C@H](C)NC(=O)[C@H](Cc1c[nH]c2ccccc12)NC(=O)[C@H](Cc1c[nH]cn1)NC(=O)[C@H](N)Cc1ccccc1)C(C)C` the Release [1] was 10.4%, the Release [2] was 3.7% and the Release [3] was 10.3%. For the same compound, the Release [4] was 13%.
`CN[C@H](Cc1ccccc1)C(=O)N[C@@H](Cc1c[nH]cn1)C(=O)N[C@@H](Cc1c[nH]c2ccccc12)C(=O)N[C@@H](C)C(=O)N[C@H](C(=O)NCC(=O)N[C@@H](Cc1c[nH]cn1)C(=O)N[C@@H](CC(C)C)CN(C=O)[C@@H](CCSC)C(N)=O)C(C)C` showed a Release [1] of 9.4%, a Release [2] of 3.5% and a Release [3] of 9.1%. For the same compound, the Release [4] was 12.9%.
`CN[C@H](Cc1ccccc1)C(=O)N[C@@H](Cc1c[nH]c2ccccc12)C(=O)N[C@@H](C)C(=O)N[C@H](C(=O)NCC(=O)N[C@@H](Cc1c[nH]cn1)C(=O)N[C@H](CN[C@@H](CCSC)C(N)=O)CC(C)C)C(C)C` showed a Release [1] of 21.2%, a Release [2] of 6.4% and a Release [3] of 12.2%. For the same compound, the Release [4] was 14.3%, the Release [5] was 16% and the Release [6] was 7.2%.
Work on `CCCCC[C@H](CC(C)C)NC(=O)[C@H](Cc1c[nH]cn1)NC(=O)CNC(=O)[C@@H](NC(=O)[C@H](C)NC(=O)[C@H](Cc1c[nH]c2ccccc12)NC(=O)[C@@H](Cc1c[nH]cn1)NC(=O)C(C)(C)C)C(C)C` yielded a Release [1] of 17.4%, a Release [2] of 5.3% and a Release [3] of 6%. It also gave a Release [4] of 6.3%, a Release [5] of 6.3% and a Release [6] of 5.1%.

From ChEMBL document CHEMBL1125552, “Synthesis and biological evaluation of novel potent antagonists of the bombesin/gastrin releasing peptide receptor” (1992)
